Experiments:
[1] = test system: HL-60; assay: Antitumor activity against human HL60 cells; type: functional
Procedure, shortened: (§1)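 Tested in the NCI in vitro disease-oriented human tumor cell screen. The endpoints are IC50 (molar concentration giving 50% growth inhibition), TGI (total growth inhibition) and LC50 (50% net cell death). The maximal concentration tested was 100 μM. Subpanel values are means of several individual cell lines.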

[2] = test system: K562; assay: Antitumor activity against human K562 cells; type: functional; procedure, shortened: as §1
[3] = test system: RPMI-8226; assay: Antitumor activity against human RPMI8226 cells; type: functional; procedure, shortened: as §1
[4] = test system: EKVX; assay: Antitumor activity against human EKVX cells; type: functional; procedure, shortened: as §1
[5] = test system: NCI-H23; assay: Antitumor activity against human NCI-H23 cells; type: functional; procedure, shortened: as §1
[6] = test system: NCI-H322M; assay: Antitumor activity against human NCI-H322M cells; type: functional; procedure, shortened: as §1
[7] = test system: NCI-H460; assay: Antitumor activity against human NCI-H460 cells; type: functional; procedure, shortened: as §1
[8] = test system: COLO 205; assay: Antitumor activity against human COLO 205 cells; type: functional; procedure, shortened: as §1
[9] = test system: HCT-15; assay: Antitumor activity against human HCT15 cells; type: functional; procedure, shortened: as §1
[10] = test system: KM12; assay: Antitumor activity against human KM12 cells; type: functional; procedure, shortened: as §1
[11] = test system: SF-268; assay: Antitumor activity against human SF268 cells; type: functional; procedure, shortened: as §1
[12] = test system: SF-539; assay: Antitumor activity against human SF539 cells; type: functional; procedure, shortened: as §1
[13] = test system: SNB-19; assay: Antitumor activity against human SNB19 cells; type: functional; procedure, shortened: as §1
[14] = test system: SNB-75; assay: Antitumor activity against human SNB75 cells; type: functional
Procedure, shortened: (§2)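 NCI in vitro disease-oriented tumour cell line screen. Read-outs are IC50 (molar concentration giving 50% growth inhibition), TGI (molar concentration giving total inhibition of net growth) and LC50 (molar concentration giving 50% net cell death). The maximal concentration tested was 100 μM.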

[15] = test system: U-251; assay: Antitumor activity against human U251 cells; type: functional; procedure, shortened: as §2
[16] = Antitumor activity against human LOX IMV1 cells; type: functional, cell-based; procedure, shortened: as §1
[17] = test system: SK-MEL-2; assay: Antitumor activity against human SK-MEL-2 cells; type: functional; procedure, shortened: as §1
[18] = test system: SK-MEL-5; assay: Antitumor activity against human SK-MEL-5 cells; type: functional; procedure, shortened: as §1
[19] = test system: UACC-257; assay: Antitumor activity against human UACC257 cells; type: functional; procedure, shortened: as §2
[20] = test system: UACC-62; assay: Antitumor activity against human UACC62 cells; type: functional; procedure, shortened: as §2
[21] = test system: OVCAR-3; assay: Antitumor activity against human OVCAR-3 cells; type: functional; procedure, shortened: as §1
[22] = test system: OVCAR-8; assay: Antitumor activity against human OVCAR8 cells; type: functional; procedure, shortened: as §1
[23] = test system: SK-OV-3; assay: Antitumor activity against human SKOV3 cells; type: functional; procedure, shortened: as §1
[24] = test system: 786-0; assay: Antitumor activity against human 786-0 cells; type: functional; procedure, shortened: as §1
[25] = test system: CAKI-1; assay: Antitumor activity against human CAKI1 cells; type: functional; procedure, shortened: as §1
[26] = test system: TK-10; assay: Antitumor activity against human TK10 cells; type: functional; procedure, shortened: as §2
[27] = test system: DU-145; assay: Antitumor activity against human DU145 cells; type: functional; procedure, shortened: as §1
[28] = test system: MCF7; assay: Antitumor activity against human MCF7 cells; type: functional; procedure, shortened: as §1
[29] = test system: MDA-MB-231; assay: Antitumor activity against human MDA-MB-231 cells; type: functional; procedure, shortened: as §1
[30] = test system: MDA-MB-435; assay: Antitumor activity against human MDA-MB-435 cells; type: functional; procedure, shortened: as §1
[31] = test system: T47D; assay: Antitumor activity against human T47D cells; type: functional; procedure, shortened: as §2
[32] = Half life of hydrolysis in deuterated phosphate buffer at pD 7.8; conditions: deuterated phosphate buffer, pH 7.8
[33] = test system: SK-MEL-28; assay: Antitumor activity against human SK-MEL-28 cells; type: functional; procedure, shortened: as §1
[34] = test system: NCI; assay: Antitumor activity against human NCI leukemia cell line panel; type: functional, cell-based; procedure, shortened: as §1
[35] = test system: Non-small cell lung cancer cell line; assay: Antitumor activity against human NCI non-small cell lung cancer cell line panel; type: functional, cell-based; procedure, shortened: as §1
[36] = test system: NCI; assay: Antitumor activity against human NCI CNS cancer cell line panel; type: functional, cell-based; procedure, shortened: as §1
[37] = test system: carcinoma cell line; assay: Antitumor activity against human NCI ovarian carcinoma cell line panel; type: functional, cell-based; procedure, shortened: as §1
[38] = test system: NCI; assay: Antitumor activity against human NCI renal cancer cell line panel; type: functional, cell-based; procedure, shortened: as §1
[39] = test system: NCI; assay: Antitumor activity against human NCI breast cancer cell line panel; type: functional, cell-based; procedure, shortened: as §1
[40] = test system: HOP-92; assay: Antitumor activity against human HOP92 cells; type: functional; procedure, shortened: as §1
[41] = test system: OVCAR-5; assay: Antitumor activity against human OVCAR5 cells; type: functional; procedure, shortened: as §1
[42] = read-out: Log LC50 (the source's name) (converted)
[43] = read-out: LC50 (the source's name)

SMILES: CN(/N=N/c1nc(OCc2ccccc2)c2nc[nH]c2n1)C(=O)Oc1ccc([N+](=O)[O-])cc1
- GI50 [1]: 12 µM
- CC50 [1, 42]: > 50.1 µM
- TGI ([1]; read-out: Log TGI (converted)): > 50.1 µM
- GI50 [2]: 12 µM
- CC50 [2, 42]: > 50.1 µM
- TGI ([2]; read-out: Log TGI (converted)): > 50.1 µM
- GI50 [3]: 9.12 µM
- CC50 [3, 42]: > 50.1 µM
- TGI ([3]; read-out: Log TGI (converted)): > 50.1 µM
- GI50 [4]: 11.5 µM
- CC50 [4, 42]: > 50.1 µM
- TGI ([4]; read-out: Log TGI (converted)): 36.3 µM
- GI50 [5]: 8.51 µM
- LC50 (50% net cell kill) [5]: 32.4 µM
- TGI ([5]; read-out: Log TGI (converted)): 16.2 µM
- GI50 [6]: 9.33 µM
- CC50 [6, 42]: 45.7 µM
- TGI ([6]; read-out: Log TGI (converted)): 20.9 µM
- GI50 [7]: 6.76 µM
- CC50 [7, 42]: > 50.1 µM
- TGI ([7]; read-out: Log TGI (converted)): 31.6 µM
- GI50 [8]: 10.2 µM
- CC50 [8, 42]: > 50.1 µM
- TGI ([8]; read-out: Log TGI (converted)): 29.5 µM
- GI50 [9]: 8.91 µM
- CC50 [9, 42]: 44.7 µM
- TGI ([9]; read-out: Log TGI (converted)): 20 µM
- GI50 [10]: 8.51 µM
- CC50 [10, 42]: 41.7 µM
- TGI ([10]; read-out: Log TGI (converted)): 18.6 µM
- GI50 [11]: 9.33 µM
- CC50 [11, 42]: > 50.1 µM
- TGI ([11]; read-out: Log TGI (converted)): 29.5 µM
- GI50 [12]: 9.77 µM
- CC50 [12, 42]: > 50.1 µM
- TGI ([12]; read-out: Log TGI (converted)): 28.8 µM
- GI50 [13]: 9.55 µM
- LC50 [13]: > 50.1 µM
- TGI ([13]; read-out: Log TGI (converted)): 28.2 µM
- CC50 [14, 42]: > 50.1 µM
- TGI ([14]; read-out: Log TGI (converted)): > 50.1 µM
- GI50 [15]: 7.59 µM
- CC50 [15, 42]: 31.6 µM
- TGI ([15]; read-out: Log TGI (converted)): 15.1 µM
- GI50 [16]: 1150 nM
- IC50 [16]: 1100 nM
- CC50 [16, 43]: 27 µM
- CC50 [16, 42]: 26.9 µM
- TGI ([16]; read-out: Log TGI (converted)): 10.7 µM
- TGI ([16]; read-out: TGI): 11 µM
- GI50 [17]: 12 µM
- CC50 [17, 42]: > 50.1 µM
- TGI ([17]; read-out: Log TGI (converted)): 28.2 µM
- GI50 [18]: 6.92 µM
- CC50 [18, 42]: 38.9 µM
- TGI ([18]; read-out: Log TGI (converted)): 16.2 µM
- GI50 [19]: 38.9 µM
- CC50 [19, 42]: > 50.1 µM
- TGI ([19]; read-out: Log TGI (converted)): > 50.1 µM
- GI50 [20]: 7.59 µM
- CC50 [20, 42]: 30.9 µM
- TGI ([20]; read-out: Log TGI (converted)): 15.1 µM
- GI50 [21]: 9.55 µM
- LC50 [21]: > 50.1 µM
- TGI ([21]; read-out: Log TGI (converted)): 24.5 µM
- GI50 [22]: 9.77 µM
- LC50 (concentration giving 50% net cell death) [22]: > 50.1 µM
- TGI ([22]; read-out: Log TGI (converted)): 26.3 µM
- GI50 [23]: 10.5 µM
- CC50 [23, 42]: > 50.1 µM
- TGI ([23]; read-out: Log TGI (converted)): 28.8 µM
- GI50 [24]: 8.71 µM
- LC50 (concentration giving 50% net cell death) [24]: > 50.1 µM
- TGI ([24]; read-out: Log TGI (converted)): 23.4 µM
- GI50 [25]: 11 µM
- CC50 [25, 42]: > 50.1 µM
- TGI ([25]; read-out: Log TGI (converted)): 35.5 µM
- GI50 [26]: 12 µM
- CC50 [26, 42]: > 50.1 µM
- TGI ([26]; read-out: Log TGI (converted)): 33.9 µM
- GI50 [27]: 9.12 µM
- CC50 [27, 42]: 42.7 µM
- TGI ([27]; read-out: Log TGI (converted)): 19.5 µM
- GI50 [28]: 12.3 µM
- CC50 [28, 42]: > 50.1 µM
- TGI ([28]; read-out: Log TGI (converted)): > 50.1 µM
- GI50 [29]: 5.75 µM
- CC50 [29, 42]: > 50.1 µM
- TGI ([29]; read-out: Log TGI (converted)): 18.6 µM
- GI50 [30]: 12.3 µM
- CC50 [30, 42]: > 50.1 µM
- TGI ([30]; read-out: Log TGI (converted)): 39.8 µM
- GI50 [31]: 14.1 µM
- CC50 [31, 42]: > 50.1 µM
- TGI ([31]; read-out: Log TGI (converted)): 32.4 µM
- half-life [32]: 23 min
- GI50 [33]: 12.3 µM
- CC50 [33, 42]: > 50.1 µM
- TGI ([33]; read-out: Log TGI (converted)): > 50.1 µM
- IC50 [34]: 14 µM
- TGI [34]: 50 µM
- CC50 [34, 43]: 50 µM
- IC50 [35]: 11 µM
- TGI [35]: 29 µM
- CC50 [35, 43]: 47 µM
- IC50 [36]: 9 µM
- TGI [36]: 30 µM
- CC50 [36, 43]: 47 µM
- IC50 [37]: 12 µM
- TGI [37]: 34 µM
- CC50 [37, 43]: 50 µM
- IC50 [38]: 9 µM
- TGI [38]: 25 µM
- CC50 [38, 43]: 44 µM
- IC50 [39]: 10 µM
- TGI [39]: 30 µM
- CC50 [39, 43]: 50 µM
- GI50 [40]: 7.24 µM
- CC50 [40, 42]: > 50.1 µM
- TGI ([40]; read-out: Log TGI (converted)): 26.3 µM
- GI50 [41]: 11.5 µM
- CC50 [41, 42]: > 50.1 µM
- TGI ([41]; read-out: Log TGI (converted)): > 50.1 µM

Source: ChEMBL document CHEMBL1149311, “Synthesis and antitumor activity of methyltriazene prodrugs simultaneously releasing DNA-methylating agents and the antiresistance drug O(6)-benzylguanine” (J Med Chem, 2004)
